# Screening data from PubChem.
# GSTO1 inh: counter-screen for RBBP9 inhibitors: inhibitors of human GSTO1. P78417. recombinant GSTO1, activity-based probe fluorescence polarization. inhibition, % at 5.96 µM. 300,000 compounds, 1.1% hits;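 active = inhibition above the campaign mean inhibition plus 3 SD, cut at about 35% in these data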;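 also: 0% = GSTO1-1 with DMSO and 100% = wells lacking GSTO1-1 enzyme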
# Target sequence (P78417 whole entry, looked up): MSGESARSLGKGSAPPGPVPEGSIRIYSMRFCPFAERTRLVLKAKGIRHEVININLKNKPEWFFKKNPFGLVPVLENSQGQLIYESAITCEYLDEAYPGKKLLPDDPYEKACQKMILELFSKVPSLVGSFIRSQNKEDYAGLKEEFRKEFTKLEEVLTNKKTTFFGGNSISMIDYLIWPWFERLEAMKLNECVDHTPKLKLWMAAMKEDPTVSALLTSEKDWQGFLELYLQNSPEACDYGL
# SUMO HTRF inh: inhibitors of human SUMOylation (UBC9); P63279; HTRF SUMOylation assay, SAE1/SAE2 + UBC9, in vitro; inhibition, % at 35 µM; 290,000 compounds, 0.36% hits; in the data active = inhibition above about 50%, passing the limit was not always enough
# Target sequence (P63279 whole entry, looked up): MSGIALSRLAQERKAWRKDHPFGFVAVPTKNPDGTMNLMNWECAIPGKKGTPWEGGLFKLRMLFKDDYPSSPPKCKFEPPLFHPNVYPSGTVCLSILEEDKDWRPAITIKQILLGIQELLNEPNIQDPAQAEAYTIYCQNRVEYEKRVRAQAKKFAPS
# Apaf-1 inh: human Apaf-1 inhibition; inhibition, % at 20 µM; reconstituted apoptosome caspase-3 activity, DEVD-Rh110 fluorescence; O14727; AID 489030; 330,000 compounds, 0.71% hits; active = inhibition of at least 40% at 20 µM;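 also: plate controls were DMSO wells for no effect and DEVD-CHO caspase inhibitor wells for full effect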
#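 Material: reconstituted apoptosome with Apaf-1, cytochrome c, caspase-9, procaspase-3, dATP; medium: pH 7.5 Hepes buffer with CHAPS, BSA, DTT; also added: cytochrome c and DEVD-Rh110 substrate; timing: 30 min plus 50 min, RT; signal: Rh110 fluorescence intensity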
# Redox H2O2 prof: compounds producing H2O2 with reducing agent – biochemical, NIH compound library profiling, artefact control for MLSCN library redox annotation, primary screen. activation, % at 10 µM. DTT-dependent redox cycling H2O2, phenol red/HRP absorbance; 100% = 100 µM peroxide control, 0% = buffer. 200,000 compounds, 0.03% hits;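 active = activation of at least 50% relative to the plate's high and low controls in the primary single-dose screen; inactive = activation below 50%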;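 also: compound incubated with DTT at 0.8 mM final as the reducing agent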
# HKDC1 inhibitor: HKDC1 (human) hexokinase inhibition. Q2TB90. recombinant HKDC1, G6PDH/diaphorase resazurin coupled fluorescence. inhibition, % at 20 µM. 340,000 compounds, 0.16% hits. AID 493160;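 active = inhibition above about 35% when tested at 20 µM, limit read from the data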;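 also: plate controls were DMSO wells with enzyme for no effect and DMSO wells lacking enzyme for full effect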
#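 Assay system: in-house recombinant HK5 (HKDC1) enzyme. Input: HKDC1 at 5 µg/mL. Medium: Tris pH 8.0 buffer with MgCl2, Tween-20, BSA, BME. Dosing: single 20 µM dose. Schedule: 90 min reaction incubation at room temperature, dark. Signal: resazurin-to-resorufin fluorescence via G6PDH and diaphorase coupling, 525/613 nm. Controls: DMSO-enzyme wells negative, buffer-substituted wells positive.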
# GSTO1 confirm: confirmation of human GSTO1 inhibitors | shares compounds with GSTO1 inh | recombinant GSTO1, probe fluorescence polarization | inhibition, % at 5.96 µM | 2,400 compounds, 54% hits;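 active = inhibition above the primary screen's cutoff, its mean inhibition plus 3 SD, cut at about 35% in these data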;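 also: loss of polarization as inhibitors block binding of rhodamine sulfonate ester activity probe; 0% = GSTO1 with DMSO and 100% = wells lacking GSTO1 enzyme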
# GSTO1 ABPP inh: GSTO1 (human) inhibition by gel ABPP. AID 463110. shares compounds with GSTO1 inh. inhibition, % at 1 µM. recombinant GSTO1, gel ABPP SE-Rh probe fluorescence. 130 compounds, 30% hits;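 active = inhibition of the enzyme GSTO1 above about 75%, limit read from the data; inactive = inhibition below that limit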
# Active calls of the source: *; nt = no result shown; ! = not active in a repeat. Rows were chosen to be rich in hits. Some 1.4% of all compounds tested hit in one or more screens of this group.
SMILES,GSTO1 inh,SUMO HTRF inh,Apaf-1 inh,Redox H2O2 prof,HKDC1 inhibitor,GSTO1 confirm,others
CC(NC(=O)COC(=O)c1cc(NS(=O)(=O)c2ccc(Cl)c([N+](=O)[O-])c2)ccc1O)C1CC2CCC1C2 (configuration not stated),46*,20,13,0,4,40*,
Cc1ccc2[nH]c3c(c2c1)CCCC3NC(=O)CCl (configuration not stated),93*,4,-21,nt,6,99*,
O=C(Nc1ccc(Nc2ccccc2)cc1)c1ccc(Cl)cc1,2,nt,5,nt,-2,nt,
CC(=O)Nc1ccc(S(=O)(=O)NCCC(=O)OCC(=O)c2cccc(Br)c2)cc1,nt,nt,4,nt,6,nt,
CCCCC[C@H](O)/C=C/[C@@H]1[C@@H](C/C=C\CCCC(=O)O)[C@@H](O)C[C@H]1O,10,-25,-5,-1,-7,nt,
COc1ccc(C2=C(Nc3ccc(C)cc3)c3ccccc3C2=O)cc1,5,-3,5,-1,-6,nt,
O=C(c1ccccc1)c1nn(-c2ccc(Cl)cc2)c(=O)cc1C(F)(F)F,76*,-7,28,-3,23,78*,
N#CCCN(C(=O)COC(=O)C1=NNC(=O)CC1)c1ccccc1,11,nt,-3,nt,0,nt,
CC1(C(=O)Nc2cccc(C(F)(F)F)c2)CO1 (configuration not stated),68*,1,3,-2,nt,85*,GSTO1 ABPP inh=19
C=Cc1c(C)c2cc3[nH]c(cc4nc(cc5nc(cc1[nH]2)C(C)=C5CCC(=O)O)C(CCC(=O)O)=C4C)c(C)c3C=C,89*,nt,11,nt,3,82*,
Cc1ccc[n+](-c2nc3ccccc3nc2C(=C=[N-])C#N)c1,62*,31,2,2,3,36*!,
CC1C/C(=C/c2ccco2)C(=O)/C(=C/c2ccco2)C1 (configuration not stated),6,43,9,0,nt,nt,
COc1ccc(C(C)=O)cc1COC(=O)C1CC(=O)N(Cc2ccccc2)C1 (configuration not stated),0,16,-3,nt,-4,nt,
c1coc(-c2nc3ccccc3nc2-c2ccco2)c1,62*,46,32,0,17,61*,
O=C(O)c1[nH]c2ccccc2c1C(c1ccccc1)c1c(C(=O)O)[nH]c2ccccc12,38*,5,4,nt,9,30,
Cc1ccc(C2Nc3cccc4cccc(c34)N2)s1,44*,56,35,1,9,11,
Cc1cn(CC(=O)NCCc2ccccn2)c(=O)[nH]c1=O,nt,nt,nt,nt,-5,nt,
CC(C)CNC(=O)CSc1nnc(-c2ccc(Cl)cc2)n1N,9,12,0,-1,8,nt,
CCOC(=O)CN(C)Cc1cn(C)nc1-c1ccc(Oc2ccccc2)cc1,-1,1,12,nt,-3,nt,
O=C(N=Nc1c(O)[nH]c2ccc([N+](=O)[O-])cc12)c1ccccc1Cl,45*,nt,-6,nt,13,18,
COc1cc(C)ccc1OCc1cc(C(=O)N(Cc2c(C)nn(C)c2C)C2CC2)no1,4,10,-5,nt,-3,nt,
O=C(CCl)Nc1cccc(-c2cnc3ccccc3n2)c1,69*,2,8,0,16,94*,
Cc1nc2ccc(NC(=O)N(C(C)C)C(C)C)cc2s1,6,7,-9,0,3,nt,
O=C(CCl)N1CCCC1c1ccc2c(c1)OCCO2 (configuration not stated),55*,9,6,nt,0,70*,GSTO1 ABPP inh=7
CC(C)c1ccc(NS(=O)(=O)c2ccc3c(c2)oc(=O)n3C)cc1,65*,0,15,nt,-4,65*,
O=C1C=C(O)c2c(O)cccc2C1=O,38*,52,20,nt,nt,32,
O=C(CCl)N(CCc1ccccc1)CCc1ccccc1,79*,17,17,nt,8,96*,GSTO1 ABPP inh=82*
